From ChEMBL document CHEMBL1123424, “Conformationally defined adrenergic agents. 2. Catechol imidazoline derivatives: biological effects at alpha 1 and alpha 2 adrenergic receptors” (J Med Chem, 1986) come the findings set out here.

Experiment [1] concerns the target T1, Adrenergic receptor alpha-1 (Rattus norvegicus, UniProt P15823+P23944+P43140).
T1 sequence (P15823 whole entry): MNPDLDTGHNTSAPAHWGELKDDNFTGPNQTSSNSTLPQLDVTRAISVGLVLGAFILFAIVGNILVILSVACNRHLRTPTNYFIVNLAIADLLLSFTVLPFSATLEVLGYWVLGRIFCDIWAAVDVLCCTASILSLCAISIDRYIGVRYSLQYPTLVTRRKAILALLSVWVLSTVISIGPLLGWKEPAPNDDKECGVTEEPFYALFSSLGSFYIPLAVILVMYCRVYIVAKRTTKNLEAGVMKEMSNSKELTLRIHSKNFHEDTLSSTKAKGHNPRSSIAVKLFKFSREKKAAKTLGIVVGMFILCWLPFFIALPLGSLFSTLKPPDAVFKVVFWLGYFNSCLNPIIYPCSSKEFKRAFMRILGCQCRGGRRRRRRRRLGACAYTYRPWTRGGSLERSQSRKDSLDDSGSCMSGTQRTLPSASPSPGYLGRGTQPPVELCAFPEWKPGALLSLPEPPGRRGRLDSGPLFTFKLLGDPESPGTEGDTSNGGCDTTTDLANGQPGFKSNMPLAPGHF
T1 sequence (P23944 whole entry): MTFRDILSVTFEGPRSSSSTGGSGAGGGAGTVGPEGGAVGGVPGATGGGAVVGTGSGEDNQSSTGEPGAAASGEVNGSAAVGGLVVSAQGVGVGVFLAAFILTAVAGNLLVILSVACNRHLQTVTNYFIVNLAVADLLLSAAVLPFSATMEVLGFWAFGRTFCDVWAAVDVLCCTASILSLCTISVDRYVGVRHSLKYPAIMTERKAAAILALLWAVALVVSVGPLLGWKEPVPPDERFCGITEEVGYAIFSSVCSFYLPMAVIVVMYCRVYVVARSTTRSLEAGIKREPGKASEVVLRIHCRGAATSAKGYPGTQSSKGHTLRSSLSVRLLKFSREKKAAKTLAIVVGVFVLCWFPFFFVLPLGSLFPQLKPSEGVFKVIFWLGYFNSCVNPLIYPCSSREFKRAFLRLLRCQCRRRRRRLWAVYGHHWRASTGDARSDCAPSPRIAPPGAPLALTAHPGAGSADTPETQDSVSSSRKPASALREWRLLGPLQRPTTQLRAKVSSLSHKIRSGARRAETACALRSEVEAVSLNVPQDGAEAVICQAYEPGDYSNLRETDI
T1 sequence (P43140 whole entry): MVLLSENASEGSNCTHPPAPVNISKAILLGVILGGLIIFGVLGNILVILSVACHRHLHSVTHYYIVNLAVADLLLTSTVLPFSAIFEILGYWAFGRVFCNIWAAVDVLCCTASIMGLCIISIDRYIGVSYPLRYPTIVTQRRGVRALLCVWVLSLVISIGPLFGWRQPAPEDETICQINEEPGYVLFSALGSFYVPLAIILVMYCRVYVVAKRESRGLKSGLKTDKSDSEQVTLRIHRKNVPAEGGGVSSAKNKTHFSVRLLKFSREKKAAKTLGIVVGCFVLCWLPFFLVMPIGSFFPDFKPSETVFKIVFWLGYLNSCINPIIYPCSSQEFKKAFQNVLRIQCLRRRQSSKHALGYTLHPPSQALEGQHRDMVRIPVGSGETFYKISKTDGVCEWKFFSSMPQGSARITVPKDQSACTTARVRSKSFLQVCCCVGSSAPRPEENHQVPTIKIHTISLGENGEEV
Briefly: The compound was evaluated for the inhibition of [3H]prazosin binding to alpha-1 adrenergic receptor from rat liver. The method in brief:
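Washed rat liver membranes (male Sprague-Dawley) in 50 mM Tris-HCl pH 7.7, 50-150 μg/mL protein. [3H]prazosin incubated 50 min at 25 °C, then filtration. Nonspecific binding with phentolamine 10⁻⁵ M. At least four test concentrations between 10⁻¹⁰ and 10⁻³ M, in duplicate. IC50 from logit-log plot, Ki by Cheng-Prusoff.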

In experiment [2] the target is T2, Adrenergic receptor alpha-2 (Rattus norvegicus, UniProt P22086+P19328+P22909).
T2 sequence (P22086 whole entry): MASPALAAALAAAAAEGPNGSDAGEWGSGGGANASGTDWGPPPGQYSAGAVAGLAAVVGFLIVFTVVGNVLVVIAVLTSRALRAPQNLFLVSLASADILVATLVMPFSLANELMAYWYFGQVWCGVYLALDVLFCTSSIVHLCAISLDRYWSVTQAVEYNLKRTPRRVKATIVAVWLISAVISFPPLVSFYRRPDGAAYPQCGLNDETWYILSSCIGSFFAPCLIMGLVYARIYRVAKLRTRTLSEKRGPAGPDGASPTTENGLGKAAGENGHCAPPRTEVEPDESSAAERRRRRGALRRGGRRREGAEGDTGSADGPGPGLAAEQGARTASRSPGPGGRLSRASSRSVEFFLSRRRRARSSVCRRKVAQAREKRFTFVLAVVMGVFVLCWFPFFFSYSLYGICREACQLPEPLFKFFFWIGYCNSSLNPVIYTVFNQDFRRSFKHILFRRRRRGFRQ
T2 sequence (P19328 whole entry): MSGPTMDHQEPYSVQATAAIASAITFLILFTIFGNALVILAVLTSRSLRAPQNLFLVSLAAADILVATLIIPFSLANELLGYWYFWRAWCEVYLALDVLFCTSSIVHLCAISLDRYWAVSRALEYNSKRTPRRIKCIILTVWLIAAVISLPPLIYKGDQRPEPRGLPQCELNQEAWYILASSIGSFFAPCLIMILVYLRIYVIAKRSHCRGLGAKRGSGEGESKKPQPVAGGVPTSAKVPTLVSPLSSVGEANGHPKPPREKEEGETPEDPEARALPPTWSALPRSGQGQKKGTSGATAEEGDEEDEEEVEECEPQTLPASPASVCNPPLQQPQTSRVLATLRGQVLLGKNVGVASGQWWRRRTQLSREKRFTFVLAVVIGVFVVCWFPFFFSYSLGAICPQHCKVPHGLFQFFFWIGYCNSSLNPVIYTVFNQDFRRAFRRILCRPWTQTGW
T2 sequence (P22909 whole entry): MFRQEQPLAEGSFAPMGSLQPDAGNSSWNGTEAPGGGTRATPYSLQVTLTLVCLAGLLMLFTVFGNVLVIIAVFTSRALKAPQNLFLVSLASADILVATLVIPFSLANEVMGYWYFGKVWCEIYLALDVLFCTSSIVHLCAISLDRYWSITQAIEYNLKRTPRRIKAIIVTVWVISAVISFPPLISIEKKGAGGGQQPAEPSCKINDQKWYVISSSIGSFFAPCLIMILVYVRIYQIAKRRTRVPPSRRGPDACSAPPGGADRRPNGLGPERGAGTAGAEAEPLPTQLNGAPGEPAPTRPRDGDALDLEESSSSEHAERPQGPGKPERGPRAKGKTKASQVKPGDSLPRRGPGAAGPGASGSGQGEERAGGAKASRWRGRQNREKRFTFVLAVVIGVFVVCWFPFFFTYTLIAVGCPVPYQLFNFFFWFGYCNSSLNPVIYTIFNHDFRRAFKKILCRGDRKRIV
Briefly: The compound was evaluated for the inhibition of [3H]rauwolscine binding to alpha-2-adrenergic receptor from rat cortex. The method in brief: (§1)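 Washed membranes of pooled male Sprague-Dawley rat cerebral cortex in 50 mM Tris-HCl pH 7.7, 50-150 μg/mL protein. [3H]rauwolscine incubated 2 h at 4 °C, then filtration. Nonspecific binding with phentolamine 10⁻⁵ M. At least four test concentrations between 10⁻¹⁰ and 10⁻³ M, in duplicate. IC50 from logit-log plot, Ki by Cheng-Prusoff.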

Experiment [3] concerns the target T2, Adrenergic receptor alpha-2. Briefly: The compound was evaluated for the binding affinity towards alpha-2 adrenergic receptor from rat cortex. The method in brief: as §1
Experiment [4] concerns the target Adrenergic receptor alpha-1 (Homo sapiens) (UniProt P35348+P25100+P35368). In words: Index is the ratio between ED50 value of Norepinephrine to test compound at alpha-1 adrenergic receptor.
The species entered for experiment [5] is Canis familiaris. In words: The compound was evaluated for the alpha-2-adrenergic activity in PBZ-pretreated dog saphenous vein as E max. In kind it is functional. To be noted: Canis lupus familiaris. The method in brief: (§2)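 Dog saphenous vein strips, gassed 95% O2/5% CO2, 37 °C, pH 7.45, 2 g preload, isometric contraction. After 15-20 min equilibration, maximal NE contraction (1 × 10⁻⁴ M) and 60 min wash. Phenoxybenzamine 1 × 10⁻⁷ M for 30 min, 60 min washout. Control cumulative NE curve, washout 45-60 min, then cumulative test-agonist curve. Index = ED50 NE/ED50 CPD per experiment, averaged.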

Experiment [6] is filed under the species Oryctolagus cuniculus. Briefly: The compound was evaluated for the alpha-1-adrenergic activity in isolated rabbit aortic tissue as E max. To be noted: Aorta. In kind it is functional. The method in brief:
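Rabbit aorta helical strip in Krebs buffer, pH 7.4, 37 °C, 2 g initial tension, isometric contraction. […] Washout every 10-15 min for 60-90 min, then cumulative test-compound curve in the same tissue. Index = ED50 NE/ED50 CPD, calculated per experiment, then averaged.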

The target in experiment [7] is Adrenergic receptor alpha-2 (Homo sapiens) (UniProt P08913+P18825+P18089). Briefly: Index is the ratio between ED50 value of Norepinephrine to test compound at alpha-2 adrenergic receptor. The method in brief:
as §2

Experiment [8] is filed under the species Canis familiaris. Briefly: The compound was evaluated for the alpha-2-adrenergic activity in PBZ-pretreated dog saphenous vein as EED50 CPD. In kind it is functional, Canis lupus familiaris. The method in brief: as §2

With `Br.Oc1ccc2c(c1O)CCCC2C1=NCCN1` (stereo not given), the results for the IC50 in experiment [1] and in experiment [2] were 2500 nM and 7 nM, respectively. Also, the Ki in experiment [1] stood at 400 nM; in experiment [3], 6.5 nM. Further, the Ratio in experiment [4] amounted to 13; in experiment [7], 188. The Emax came to 102% in experiment [5] and 114% in experiment [6].
As for `Br.Oc1ccc2c(c1O)CCCCC2C1=NCCN1` (stereo not given), the IC50 in experiment [1] is on record as 56000 nM; in experiment [2], 4200 nM. Moreover, the values for the Ki in experiment [1] and in experiment [3] were 13000 nM and 4000 nM, respectively. Besides, the ED50 in experiment [8] was determined as 350. Further, in experiment [7], the Ratio was 0.03.
As to `Br.Oc1ccc2c(c1O)CC2C1=NCCN1` (stereo not given), the figures for the IC50 in experiment [1] and in experiment [2] were 4400 nM and 49 nM, respectively. The Ki in experiment [1] came to 1100 nM; in experiment [3] it was 46 nM. The Ratio came out at 0.4 in experiment [4] and 1.8 in experiment [7]. The maximum response (Emax) amounted to 67% in experiment [5] and 98% in experiment [6].
As to `Br.Oc1ccc2c(c1O)CCC2C1=NCCN1` (stereo not given), the IC50 in experiment [1] was determined as 1570 nM; in experiment [2] it was 3.3 nM. Besides, the Ki in experiment [1] was 350 nM; in experiment [3], 3.1 nM. The Ratio in experiment [4] was found to be 12; in experiment [7] it was 22. The Emax was 102% in experiment [5] and 124% in experiment [6].
